Assays:
HEK293T cells = assay: Quantitative proteomics in HEK293T cells; assay type: cell-based; conditions: human HEK293T cells, 10 hour treatment
BRD4 [1] = target: T1, BRD4 (Homo sapiens, UniProt O60885); assay: Immunoblot of BRD4 degradation in MM.1S cells; assay type: cell-based
Procedure, shortened: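 MM.1S cells were treated with test compound for 16 h (24 h in the initial screen). For rescue, cells were pretreated 2 h with 10 μM KEAP1 inhibitor, 10 μM JQ1 or 1 μM MLN4924. Lysates in RIPA were BCA-normalised, run on 4–12% gels and blotted to PVDF with IRDye secondaries. BRD4 bands were quantified relative to β-actin. Two independent experiments.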

BRD4 [2] = target: T1, BRD4; assay: Immunoblot of BRD4 degradation in parental and KEAP1 knockdown OVCAR8 cells; assay type: cell-based
Procedure, shortened: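 OVCAR8 cells were grown in DMEM with 10% FBS. KEAP1 knockdown lines came from shRNA lentivirus made in HEK293T, used with polybrene (10 μg/mL) and selected with puromycin (1 μg/mL); knockdown was checked by Western blot. Parental and knockdown cells were treated with test compound for 16 h, then immunoblotted. BRD4 was normalised to β-actin. Two independent experiments.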

BRD4/3/2 = assay: Immunoblot of BRD4/3/2 in MM.1S cells; assay type: cell-based, human; conditions: indicated time points
Procedure, shortened: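 MM.1S cells were grown in RPMI with 10% FBS at 37 °C and 5% CO2, then given DMSO or test compound for a time course. Cells were lysed in RIPA with protease and phosphatase inhibitors. BCA-equalised protein was run on 4–12% gels and transferred to PVDF. Primary antibodies ran overnight at 4 °C and IRDye secondaries 1 h at room temperature. BRD4/3/2 bands were normalised to β-actin by densitometry. Two independent experiments.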

KEAP1-BRD4BD2 = KEAP1-BRD4BD2 (Homo sapiens, UniProt O60885+Q14145); assay: KEAP1-BRD4BD2 dimerization TR-FRET assay; assay type: biochemical
Procedure, shortened: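 TR-FRET mix: 200 nM biotinylated human BRD4BD2, 200 nM Alexa Fluor 647-labelled human KEAP1 (residues 321–609, insect-cell expressed, SpyCatcher-labelled) and 2 nM Eu-streptavidin. Buffer was 50 mM Tris pH 8.0, 200 mM NaCl, 0.1% Pluronic F-68, 0.5% BSA and 1 mM TCEP; compound was titrated. After 15 min at room temperature, excitation was 337 nm and the 665/620 nm ratio was read over thirty 200-s cycles. Mean ± SD of ≥3 technical replicates; two independent experiments.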

MM.1S proteome = assay: Multiplexed mass spectrometry-based proteomics in MM.1S cells; assay type: cell-based, human; conditions: 200 nM, 6 hours
Procedure, shortened: (§1)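 TMT-multiplexed LC-MS proteomics. Cells were treated with DMSO (biological triplicate) or test compound (MM.1S: 0.2 μM, 6 h; KPC: 1 μM, 8 h), harvested by centrifugation at 4 °C and lysed in 8 M urea/EPPS pH 8.5. 200 μg protein was reduced, alkylated and precipitated, digested with LysC 12 h at room temperature then trypsin 6 h at 37 °C, TMT-labelled, high-pH fractionated (96→24) and run on an Orbitrap Fusion Lumos.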

KPC cells = assay: Quantitative proteomics in KPC cells; assay type: cell-based, mouse; conditions: 1 μM, 8 hours
Procedure, shortened: as §1

FAK [3] = target: FAK (Mus musculus, UniProt P34152); assay: Immunoblot of FAK degradation in KPC cells; assay type: cell-based
Procedure, shortened: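 Murine pancreatic KPC cells (RPMI, 10% FBS) were exposed to 500 nM or 1 μM test compound over a time course. RIPA lysates were immunoblotted, with FAK band intensity normalised to β-actin in ImageJ. Blots are representative of two independent experiments.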

FAK [4] = target: FAK (Homo sapiens, UniProt Q05397); assay: Immunoblot of FAK degradation in PATU-8988T cells; assay type: cell-based; conditions: 0.1–5 μM, 24 h
Procedure, shortened: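 Human PATU-8988T pancreatic cells (DMEM, 10% FBS) were treated 24 h with test compound at 0.1–5 μM. FAK was assessed by immunoblot of RIPA lysates and normalised to β-actin. Two independent experiments.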

Sequence of FAK (Mus musculus, UniProt P34152) (P34152 whole entry): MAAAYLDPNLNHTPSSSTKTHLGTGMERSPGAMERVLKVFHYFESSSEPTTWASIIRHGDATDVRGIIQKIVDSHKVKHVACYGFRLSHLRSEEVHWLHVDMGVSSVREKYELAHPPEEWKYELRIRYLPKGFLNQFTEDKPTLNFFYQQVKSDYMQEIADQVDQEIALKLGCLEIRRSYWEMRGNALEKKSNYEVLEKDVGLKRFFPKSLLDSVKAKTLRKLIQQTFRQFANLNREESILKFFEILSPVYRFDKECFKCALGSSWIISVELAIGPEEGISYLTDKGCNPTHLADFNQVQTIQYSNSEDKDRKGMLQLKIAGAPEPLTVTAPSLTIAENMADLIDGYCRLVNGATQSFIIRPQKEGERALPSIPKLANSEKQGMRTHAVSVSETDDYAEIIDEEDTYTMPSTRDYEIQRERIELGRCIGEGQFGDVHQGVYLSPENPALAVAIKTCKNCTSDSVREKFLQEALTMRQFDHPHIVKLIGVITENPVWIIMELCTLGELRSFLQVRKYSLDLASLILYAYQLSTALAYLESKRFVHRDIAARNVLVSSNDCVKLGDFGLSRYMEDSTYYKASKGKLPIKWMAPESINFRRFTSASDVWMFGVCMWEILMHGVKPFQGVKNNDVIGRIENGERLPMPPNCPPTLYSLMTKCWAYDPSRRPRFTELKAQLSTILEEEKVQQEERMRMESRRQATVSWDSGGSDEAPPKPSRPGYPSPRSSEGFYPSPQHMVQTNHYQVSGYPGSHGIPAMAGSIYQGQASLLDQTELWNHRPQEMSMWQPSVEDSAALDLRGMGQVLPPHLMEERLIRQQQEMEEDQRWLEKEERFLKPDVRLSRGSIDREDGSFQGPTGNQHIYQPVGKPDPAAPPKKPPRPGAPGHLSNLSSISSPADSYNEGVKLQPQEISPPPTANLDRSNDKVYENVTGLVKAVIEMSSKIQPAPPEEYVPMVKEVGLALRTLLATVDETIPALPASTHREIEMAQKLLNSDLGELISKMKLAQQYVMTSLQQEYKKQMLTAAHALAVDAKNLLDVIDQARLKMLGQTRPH
Sequence of KEAP1-BRD4BD2 (Q14145 321-609 limits assumed, other chains not shown): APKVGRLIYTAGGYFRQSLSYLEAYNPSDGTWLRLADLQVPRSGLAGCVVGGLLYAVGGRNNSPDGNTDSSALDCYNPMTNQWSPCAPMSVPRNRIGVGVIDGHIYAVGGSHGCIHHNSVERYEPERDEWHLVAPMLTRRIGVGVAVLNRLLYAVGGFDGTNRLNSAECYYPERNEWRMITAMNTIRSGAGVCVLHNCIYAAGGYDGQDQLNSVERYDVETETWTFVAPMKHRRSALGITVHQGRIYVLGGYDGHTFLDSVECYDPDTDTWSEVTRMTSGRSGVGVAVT
Sequence of FAK (Homo sapiens, UniProt Q05397) (Q05397 whole entry): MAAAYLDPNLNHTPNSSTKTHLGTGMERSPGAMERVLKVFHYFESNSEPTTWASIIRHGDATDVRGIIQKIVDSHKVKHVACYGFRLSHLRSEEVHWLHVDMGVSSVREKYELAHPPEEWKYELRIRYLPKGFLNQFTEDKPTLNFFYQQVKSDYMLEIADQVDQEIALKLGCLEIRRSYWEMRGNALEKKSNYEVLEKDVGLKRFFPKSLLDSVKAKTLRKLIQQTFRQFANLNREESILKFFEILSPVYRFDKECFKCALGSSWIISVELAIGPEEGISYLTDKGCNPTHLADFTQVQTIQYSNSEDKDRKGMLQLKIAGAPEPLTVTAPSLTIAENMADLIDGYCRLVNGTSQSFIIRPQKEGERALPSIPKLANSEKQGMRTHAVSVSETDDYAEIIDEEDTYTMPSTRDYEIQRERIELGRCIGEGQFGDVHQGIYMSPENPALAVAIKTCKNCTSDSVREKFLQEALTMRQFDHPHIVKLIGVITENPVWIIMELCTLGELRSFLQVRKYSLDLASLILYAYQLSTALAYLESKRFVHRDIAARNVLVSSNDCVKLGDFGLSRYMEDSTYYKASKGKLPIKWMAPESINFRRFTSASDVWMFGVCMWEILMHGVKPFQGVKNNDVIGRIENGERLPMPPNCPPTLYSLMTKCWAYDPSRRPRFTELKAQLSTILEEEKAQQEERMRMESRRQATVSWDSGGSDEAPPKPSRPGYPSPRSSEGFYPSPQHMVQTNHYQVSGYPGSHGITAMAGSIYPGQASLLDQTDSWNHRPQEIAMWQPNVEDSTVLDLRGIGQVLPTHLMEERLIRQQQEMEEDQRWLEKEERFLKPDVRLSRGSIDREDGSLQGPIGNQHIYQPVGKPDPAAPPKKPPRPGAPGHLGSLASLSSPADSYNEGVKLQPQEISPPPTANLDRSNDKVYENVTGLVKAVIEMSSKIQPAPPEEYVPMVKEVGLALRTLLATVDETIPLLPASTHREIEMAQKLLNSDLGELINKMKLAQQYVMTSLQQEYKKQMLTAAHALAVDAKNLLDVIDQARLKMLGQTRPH

Cc1ccc(C(CC(=O)O)c2cc(OCC(=O)NCCOCCOCCN3CCN(c4ccc(Nc5ncc(Cl)c(Nc6ccccc6S(=O)(=O)C(C)C)n5)cc4)CC3)c3c(c2)nnn3C)cc1CN1CC(C)Oc2ccccc2S1(=O)=O (centres unmarked) [DGY-03–188, 3-(7-(2-((2-(2-(2-(4-(4-((5-chloro-4-((2-(isopropylsulfonyl)phenyl)amino)pyrimidin-2-yl)amino)phenyl)piperazin-1-yl)ethoxy)ethoxy)ethyl)amino)-2-oxoethoxy)-1-methyl-1H-benzo[d][1,2,3]triazol-5-yl)-3-(4-methyl-3-((4-methyl-1,1-dioxido-3,4-dihydro-2H-benzo[b][1,4,5]oxathiazepin-2-yl)methyl)phenyl)propanoic acid]
degradation across the whole proteome (HEK293T cells): did not induce any degradation across the whole proteome

COc1cc([C@@H](CC(=O)O)c2ccc(C)c(CN3C[C@@H](C)Oc4cc(CCCCCCNC(=O)C[C@@H]5N=C(c6ccc(Cl)cc6)c6c(sc(C)c6C)-n6c(C)nnc65)ccc4S3(=O)=O)c2)cc2nnn(C)c12 [DGY-06–177-pk2, (S)-3-(3-(((R)-7-(6-(2-((S)-4-(4-chlorophenyl)-2,3,9-trimethyl-6H-thieno[3,2-f][1,2,4]triazolo[4,3-a][1,4]diazepin-6-yl)acetamido)hexyl)-4-methyl-1,1-dioxido-3,4-dihydro-2H-benzo[b][1,4,5]oxathiazepin-2-yl)methyl)-4-methylphenyl)-3-(7-methoxy-1-methyl-1H-benzo[d][1,2,3]triazol-5-yl)propanoic acid]
BRD4 degradation, enantiomers compared (BRD4 [1]; MM1.S cells, 24-hour treatment at 1 μM): induced stronger degradation of BRD4
BRD4 degradation after pre-treatment with MLN4924 (BRD4 [1]; MM.1S cells, 1 μM MLN4924 2 h prior, then 16 hrs): BRD4 degradation was blocked
BRD4 degradation after pre-treatment with excess (+)-JQ1 or KI-696 (BRD4 [1]; MM.1S cells, 10 μM JQ1 or 10 μM KEAP1 inhibitor 2 h prior, then 16 hrs): abolished
effect on BRD4 abundance (BRD4 [2]; KEAP1 knockdown (KEAP1^KD) OVCAR8 cells, 16 h): no effect on BRD4 abundance
BRD4 degradation (BRD4 [2]; OVCAR8 cells, 1 μM): induces degradation of BRD4
concentration of maximal BRD4 degradation (BRD4 [2]; parental OVCAR8 cells, 16 hours): 1 µM
degradation of BRD4 versus BRD2 and BRD3 by immunoblotting (BRD4/3/2): preferentially induces BRD4 degradation while largely sparing BRD2&3
concentration at which KEAP1-BRD4BD2 dimerization is promoted (KEAP1-BRD4BD2): approximately 100 nM
selectivity of degradation across the proteome (MM.1S proteome): BRD4 as the only significantly downregulated protein

COc1cc([C@@H](CC(=O)O)c2ccc(C)c(CN3C[C@@H](C)Oc4cc(CCCN5CCN(c6ccc(Nc7ncc(Cl)c(Nc8ccccc8S(=O)(=O)C(C)C)n7)cc6)CC5)ccc4S3(=O)=O)c2)cc2nnn(C)c12 [NJH-04–098, (S)-3-(3-(((R)-7-(3-(4-(4-((5-chloro-4-((2-(isopropylsulfonyl)phenyl)amino)pyrimidin-2-yl)amino)phenyl)piperazin-1-yl)propyl)-4-methyl-1,1-dioxido-3,4-dihydro-2H-benzo[b][1,4,5]oxathiazepin-2-yl)methyl)-4-methylphenyl)-3-(7-methoxy-1-methyl-1H-benzo[d][1,2,3]triazol-5-yl)propanoic acid]
proteins downregulated across the proteome (KPC cells): only FAK (PTK2) was significantly downregulated across the proteome
time of maximal FAK degradation (FAK [3]; 500 nM): 24 h
time of maximal FAK degradation (FAK [3]; 1 μM): 8 h
FAK degradation (FAK [4]): did not observe degradation of FAK

Source: publication PMC9588736 (Cell chemical biology, 2022)
